# According to ChEMBL document CHEMBL1121509, “Metabolic N-hydroxylation. Use of substituent variation to modulate the in vitro bioactivation of 4-acetamidostilbenes” (J Med Chem, 1980):
# Columns and labels:
# Type in all cases: ADME
# Conditions in all cases: microsomes
# [1] = Compound was evaluated for the apparent kinetic constant (Km) for the microsomal oxidation (glycolamide metabolite)
# [2] = Compound was evaluated for the apparent kinetic constant (Km) for the microsomal oxidation (hydroxamic acid metabolite)
# [3] = Compound was evaluated for the kinetic constant (Vmax) for the microsomal oxidation (glycolamide metabolite); Values are pmol(1/mg of microsomal protein)min
# [4] = Compound was evaluated for the kinetic constant (Vmax) for the microsomal oxidation (hydroxamic acid metabolite); Values are pmol(1/mg of microsomal protein)min; parameters: unit: pmol/min/mg protein
# [5] = Selectivity ratio of Vmax and Km for microsomal oxidation (glycolamide metabolite)
# Method in brief: (§1)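 V/K computed as Vmax/Km, an apparent first-order rate constant […], from Wilkinson-fitted kinetic constants of 10-min, 37 °C liver microsomal incubations with NADPH-generating system and paraoxon; metabolites quantified by TLC and dual-label (¹⁴C/³H) radiochemical assay.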
# [6] = Selectivity ratio of Vmax and Km for microsomal oxidation (hydroxamic acid metabolite); method in brief: as §1
# [7] = Compound was evaluated for the apparent kinetic constant (Km) for the microsomal oxidation (4'-hydroxy metabolite)
# [8] = Compound was evaluated for the kinetic constant (Vmax) for the microsomal oxidation (4'-hydroxy metabolite); Values are pmol(1/mg of microsomal protein)min
# [9] = Selectivity ratio of Vmax and Km for microsomal oxidation (4'-hydroxy metabolite); method in brief: as §1
# [10] = Selectivity ratio of Vmax and Km for microsomal oxidation; method in brief: as §1
# [11] = Compound was evaluated for the kinetic constant (Vmax) for the microsomal oxidation (hydroxamic acid metabolite)
# [12] = Compound was evaluated for the apparent kinetic constant (Km) for the microsomal oxidation (omega-1 hydroxy metabolite)
# [13] = Selectivity ratio of Vmax and Km for microsomal oxidation (omega-1 hydroxy metabolite); method in brief: as §1
# [14] = Compound was evaluated for the kinetic constant (Vmax) for the microsomal oxidation (omega-1 hydroxy metabolite); Values are pmol(1/mg of microsomal protein)min
# [15] = Compound was evaluated for the apparent kinetic constant (Km) for the microsomal oxidation (hydroxymethyl metabolite)
# [16] = Compound was evaluated for the kinetic constant (Vmax) for the microsomal oxidation (hydroxymethyl metabolite); Values are pmol(1/mg of microsomal protein)min
Km [2],Vmax [4],Structure (SMILES),Ratio [6],Ratio [10],other results
2900 µM,88,CC(=O)Nc1ccc(/C=C/c2ccc(F)cc2)cc1,0.03,–,Km [1]: 3300 µM; Vmax [3]: 27; Ratio [5]: 0.008
2800 µM,2767,CC(=O)Nc1ccc(/C=C/c2ccccc2)cc1,0.99,–,Km [7]: 500 µM; Vmax [8]: 467; Ratio [9]: 0.93
3300 µM,98,CC(=O)Nc1ccc(/C=C/c2ccc(Cl)cc2)cc1,0.03,–,Km [1]: 3500 µM; Vmax [3]: 17; Ratio [5]: 0.005
310 µM,677,CC(=O)Nc1ccc(/C=C/c2ccc(C#N)cc2)cc1,–,2.18,–
60 µM,–,CC(=O)Nc1ccc(/C=C/c2ccc(C)cc2)cc1,4.05,–,Vmax [11]: 243
1200 µM,330,CCCCOc1ccc(/C=C/c2ccc(NC(C)=O)cc2)cc1,0.28,–,Km [12]: 1100 µM; Ratio [13]: 0.48; Vmax [14]: 530
1900 µM,457,CC(=O)Nc1ccc(/C=C/c2ccc(Br)cc2)cc1,–,0.24,–
–,–,CC(=O)Nc1ccc(/C=C/c2ccc(C(C)(C)C)cc2)cc1,–,12.54,Km [15]: 90 µM; Vmax [16]: 1129
